# Data as given in ChEMBL document CHEMBL1156750 (Bioorg Med Chem Lett, 2009).
# How the values were obtained:
# Coagulation factor X = Coagulation factor X (Homo sapiens, UniProt P00742)
# Rattus norvegicus [1] = assay: Anticoagulant activity against Sprague-Dawley rat arterial thrombosis model induced by topical application of Fecl2; assay type: functional
# In short: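 Rat carotid artery thrombosis: vehicle (PEG-400) or compound given by 1 mL/kg gavage at 0 min (5, 10, 15, 30 mg/kg; n = 5, 6, 6, 4; vehicle n = 8), with aspirin 10 mg/kg iv 15 min before FeCl2. Rats anesthetized at 30 min. 50% FeCl2 applied topically at 60 min for 10 min. Thrombus weight taken 1 h later. ANOVA with Dunnett's test.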
# Plasma = assay: Anticoagulant activity in human plasma assessed as concentration required to double the prothrombin based clotting time after 30 seconds; assay type: functional
# In short: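 Human plasma prothrombin-based clotting time; value is the inhibitor concentration that doubles the clotting time, averaged from two independent determinations.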
# Cytochrome P450 3A4 = Cytochrome P450 3A4 (Homo sapiens, UniProt P08684); assay: Inhibition of CYP3A4 using BFC as a substrate; assay type: ADME
# Chain of Cytochrome P450 3A4 (P08684 whole entry): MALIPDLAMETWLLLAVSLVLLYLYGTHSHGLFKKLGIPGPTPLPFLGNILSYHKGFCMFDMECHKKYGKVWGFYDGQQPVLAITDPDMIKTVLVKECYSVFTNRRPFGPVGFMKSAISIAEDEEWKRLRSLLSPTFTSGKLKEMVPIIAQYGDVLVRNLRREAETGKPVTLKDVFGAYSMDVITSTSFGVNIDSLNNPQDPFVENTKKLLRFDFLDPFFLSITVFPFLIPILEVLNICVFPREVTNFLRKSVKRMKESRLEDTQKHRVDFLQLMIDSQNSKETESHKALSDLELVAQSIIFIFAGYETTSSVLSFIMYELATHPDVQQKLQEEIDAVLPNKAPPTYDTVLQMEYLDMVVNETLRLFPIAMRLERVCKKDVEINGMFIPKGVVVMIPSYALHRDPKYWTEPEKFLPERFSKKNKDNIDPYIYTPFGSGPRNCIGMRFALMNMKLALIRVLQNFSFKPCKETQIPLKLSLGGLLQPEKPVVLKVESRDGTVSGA
# Cytochrome P450 2C19 = Cytochrome P450 2C19 (Homo sapiens, UniProt P33261); assay: Inhibition of CYP2C19; assay type: ADME
# Chain of Cytochrome P450 2C19 (P33261 whole entry): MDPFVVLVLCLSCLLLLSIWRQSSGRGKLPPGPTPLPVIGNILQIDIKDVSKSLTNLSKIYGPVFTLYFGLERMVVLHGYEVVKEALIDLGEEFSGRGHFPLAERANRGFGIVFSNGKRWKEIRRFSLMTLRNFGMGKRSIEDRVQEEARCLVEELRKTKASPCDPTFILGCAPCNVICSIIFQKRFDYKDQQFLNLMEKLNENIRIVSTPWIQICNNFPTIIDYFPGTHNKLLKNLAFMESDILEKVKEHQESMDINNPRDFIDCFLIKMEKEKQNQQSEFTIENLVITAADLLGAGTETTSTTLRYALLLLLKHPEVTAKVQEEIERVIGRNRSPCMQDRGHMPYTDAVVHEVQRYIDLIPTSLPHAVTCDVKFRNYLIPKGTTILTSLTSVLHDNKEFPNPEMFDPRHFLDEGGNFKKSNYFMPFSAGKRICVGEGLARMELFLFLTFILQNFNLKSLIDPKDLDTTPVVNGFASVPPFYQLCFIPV
# Cytochrome P450 2C9 = Cytochrome P450 2C9 (Homo sapiens, UniProt P11712); assay: Inhibition of CYP2C9; assay type: ADME
# Chain of Cytochrome P450 2C9 (P11712 whole entry): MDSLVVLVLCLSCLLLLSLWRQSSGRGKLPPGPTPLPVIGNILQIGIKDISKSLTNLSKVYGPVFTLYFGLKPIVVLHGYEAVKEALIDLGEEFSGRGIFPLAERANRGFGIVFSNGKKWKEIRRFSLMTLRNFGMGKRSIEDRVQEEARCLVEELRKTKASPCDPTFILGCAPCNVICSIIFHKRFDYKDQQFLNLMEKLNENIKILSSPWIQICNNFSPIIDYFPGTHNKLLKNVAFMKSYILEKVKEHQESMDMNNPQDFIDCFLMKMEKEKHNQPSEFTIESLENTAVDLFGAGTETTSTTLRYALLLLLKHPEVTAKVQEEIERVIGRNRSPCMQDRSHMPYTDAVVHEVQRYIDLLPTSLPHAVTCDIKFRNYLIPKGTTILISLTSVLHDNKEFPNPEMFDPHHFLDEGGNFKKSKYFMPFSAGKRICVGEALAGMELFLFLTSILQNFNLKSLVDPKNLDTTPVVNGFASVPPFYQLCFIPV
# Rattus norvegicus [2] = assay: Ex vivo anticoagulant activity in Sprague-Dawley rat assessed as prolongation of prothrombin time at 30mg/kg, id after 120 mins; assay type: functional
# In short: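 Anesthetized rats dosed intraduodenally at 30 mg/kg in 10% ethanol/90% PEG300, then a saline flush. Arterial blood drawn into 3.8% Na-citrate (1/10, v/v) before dosing and at 30, 60, 90 and 120 min. Ex vivo prothrombin time measured on a micro coagulation analyzer using Thromboplastin-C reagent.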
# Chain of Coagulation factor X (P00742 41-179 limits assumed): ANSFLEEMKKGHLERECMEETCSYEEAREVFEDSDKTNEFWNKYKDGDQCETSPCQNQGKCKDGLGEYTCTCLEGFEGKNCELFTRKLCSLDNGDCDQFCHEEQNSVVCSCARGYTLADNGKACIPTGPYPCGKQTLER
# Chain of Coagulation factor X (P00742 235-488 limits assumed): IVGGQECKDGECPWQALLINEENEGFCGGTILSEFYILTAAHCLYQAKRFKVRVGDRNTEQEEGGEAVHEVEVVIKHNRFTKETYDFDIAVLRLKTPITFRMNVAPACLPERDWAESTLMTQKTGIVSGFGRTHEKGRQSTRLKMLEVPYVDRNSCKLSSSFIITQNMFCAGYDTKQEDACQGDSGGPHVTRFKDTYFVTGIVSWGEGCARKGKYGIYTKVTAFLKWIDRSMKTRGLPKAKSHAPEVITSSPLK
Compound,IC50 (Coagulation factor X) [µM],Activity (Plasma) [µM],other results
Cc1cc2cc(N/C(=N\C(=O)c3ccc(C(=O)N(C)C)cc3)N[C@H]3CCCCN(CC(=O)N4CCCC4)C3=O)ccc2o1,0.003,4,fold change (FC) (Rattus norvegicus [1]): >=3.6
Cc1cc2cc(N/C(=N\C(=O)c3ccccc3)N[C@H]3CCCCN(CC(=O)N4CCCC4)C3=O)ccc2o1,,48,
Cc1cc2cc(N/C(=N\C(=O)c3ccc(C(N)=O)nc3)N[C@H]3CCCCN(CC(=O)N4CCCC4)C3=O)ccc2o1,,5.7,IC50 (Cytochrome P450 3A4): 18 µM; IC50 (Cytochrome P450 2C19): 13 µM; IC50 (Cytochrome P450 2C9): 22 µM
Cc1cc2cc(N/C(=N\C(=O)c3ccc(C(=O)O)nc3)N[C@H]3CCCCN(CC(=O)N4CCCC4)C3=O)ccc2o1,,6.8,IC50 (Cytochrome P450 3A4): 87 µM; IC50 (Cytochrome P450 2C19): 47 µM; IC50 (Cytochrome P450 2C9): 122 µM
CCOC(=O)/N=C(\Nc1ccc2oc(C)cc2c1)N[C@H]1CCCCN(CC(=O)N2CCCC2)C1=O,,34,
Cc1cc2cc(N/C(=N\C(=O)c3cncc(C(N)=O)c3)N[C@H]3CCCCN(CC(=O)N4CCCC4)C3=O)ccc2o1,,7,IC50 (Cytochrome P450 3A4): 0.4 µM; IC50 (Cytochrome P450 2C19): 37 µM; IC50 (Cytochrome P450 2C9): 10 µM
Cc1cc2cc(N/C(=N/[N+](=O)[O-])N[C@H]3CCCCN(CC(=O)N4CCCC4)C3=O)ccc2o1,0.025,>50,
COC(=O)c1ccc(C(=O)/N=C(\Nc2ccc3oc(C)cc3c2)N[C@H]2CCCCN(CC(=O)N3CCCC3)C2=O)nc1,,16,
Cc1cc2cc(N/C(=N\C(=O)c3cnccn3)N[C@H]3CCCCN(CC(=O)N4CCCC4)C3=O)ccc2o1,,18,
COC(=O)c1cccc(C(=O)/N=C(\Nc2ccc3oc(C)cc3c2)N[C@H]2CCCCN(CC(=O)N3CCCC3)C2=O)c1,0.005,41,
Cc1cc2cc(/N=C(/NC#N)N[C@H]3CCCCN(CC(=O)N4CCCC4)C3=O)ccc2o1,,32,fold change (FC) (Rattus norvegicus [2]): >=1.8; fold change (FC) (Rattus norvegicus [1]): ≥ 1.8
Cc1cc2cc(N/C(=N\C(=O)c3ccc(C(=O)O)cc3)N[C@H]3CCCCN(CC(=O)N4CCCC4)C3=O)ccc2o1,,5,
Cc1cc2cc(N/C(=N\C(=O)c3cnn(C)c3)N[C@H]3CCCCN(CC(=O)N4CCCC4)C3=O)ccc2o1,,11,
Cc1cc2cc(N/C(=N\C(=O)c3cccc(C(=O)N(C)C)c3)N[C@H]3CCCCN(CC(=O)N4CCCC4)C3=O)ccc2o1,0.01,8,
Cc1cc2cc(N/C(=N\C(=O)c3ccc(Cl)nc3)N[C@H]3CCCCN(CC(=O)N4CCCC4)C3=O)ccc2o1,,14,IC50 (Cytochrome P450 3A4): 8 µM; IC50 (Cytochrome P450 2C19): 22 µM; IC50 (Cytochrome P450 2C9): 12 µM
Cc1cc2cc(N/C(=N\S(N)(=O)=O)N[C@H]3CCCCN(CC(=O)N4CCCC4)C3=O)ccc2o1,0.012,>50,
CNC(=O)c1ccc(C(=O)/N=C(\Nc2ccc3oc(C)cc3c2)N[C@H]2CCCCN(CC(=O)N3CCCC3)C2=O)cn1,,3,IC50 (Cytochrome P450 3A4): 18 µM; IC50 (Cytochrome P450 2C19): 12 µM; IC50 (Cytochrome P450 2C9): 24 µM

Compound,IC50 (Coagulation factor X) [µM],Activity (Plasma) [µM],other results
Cc1cc2cc(N/C(=N\C(=O)c3cccc(Cl)c3)N[C@H]3CCCCN(CC(=O)N4CCCC4)C3=O)ccc2o1,,>50,
Cc1cc2cc(N/C(=N\C(=O)c3ccncc3)N[C@H]3CCCCN(CC(=O)N4CCCC4)C3=O)ccc2o1,,16,
Cc1cc2cc(N/C(=N\S(=O)(=O)c3ccccc3)N[C@H]3CCCCN(CC(=O)N4CCCC4)C3=O)ccc2o1,0.024,>50,
Cc1cc2cc(N/C(=N\C(N)=O)N[C@H]3CCCCN(CC(=O)N4CCCC4)C3=O)ccc2o1,,60,
Cc1cc2cc(N/C(=N\C(=O)c3cccc(C(N)=O)c3)N[C@H]3CCCCN(CC(=O)N4CCCC4)C3=O)ccc2o1,0.018,7,
Cc1cc2cc(N/C(=N\C(=O)N(C)C)N[C@H]3CCCCN(CC(=O)N4CCCC4)C3=O)ccc2o1,,55,
Cc1cc2cc(/N=C(/NC(=O)c3cccnc3)N[C@H]3CCCCN(CC(=O)N4CCCC4)C3=O)ccc2o1,,7,IC50 (Cytochrome P450 3A4): 0.3 µM; IC50 (Cytochrome P450 2C19): 8 µM; fold change (FC) (Rattus norvegicus [2]): >=3.2; IC50 (Cytochrome P450 2C9): 10 µM
COC(=O)c1ccc(C(=O)/N=C(\Nc2ccc3oc(C)cc3c2)N[C@H]2CCCCN(CC(=O)N3CCCC3)C2=O)cc1,,18,
Cc1cc2cc(N/C(=N\C(=O)c3ccoc3)N[C@H]3CCCCN(CC(=O)N4CCCC4)C3=O)ccc2o1,,33,
CC(=O)/N=C(\Nc1ccc2oc(C)cc2c1)N[C@H]1CCCCN(CC(=O)N2CCCC2)C1=O,,70,
Cc1cc2cc(N/C(=N\C(=O)c3ccsc3)N[C@H]3CCCCN(CC(=O)N4CCCC4)C3=O)ccc2o1,,19,
Cc1cc2cc(N/C(=N\C(=O)c3ccc(C(N)=O)cc3)N[C@H]3CCCCN(CC(=O)N4CCCC4)C3=O)ccc2o1,0.003,5,fold change (FC) (Rattus norvegicus [1]): >=3.6
Cc1cc2cc(N/C(=N\C(=O)c3ccc[n+]([O-])c3)N[C@H]3CCCCN(CC(=O)N4CCCC4)C3=O)ccc2o1,0.01,3,IC50 (Cytochrome P450 3A4): 0.9 µM; IC50 (Cytochrome P450 2C19): 128 µM; IC50 (Cytochrome P450 2C9): 122 µM
Cc1ccc(C(=O)/N=C(\Nc2ccc3oc(C)cc3c2)N[C@H]2CCCCN(CC(=O)N3CCCC3)C2=O)cn1,,12,IC50 (Cytochrome P450 3A4): 7 µM; IC50 (Cytochrome P450 2C19): 27 µM; IC50 (Cytochrome P450 2C9): 9 µM
Cc1cc2cc(N/C(=N\S(C)(=O)=O)N[C@H]3CCCCN(CC(=O)N4CCCC4)C3=O)ccc2o1,0.01,60,
Cc1cc2cc(N/C(=N\C(=O)c3nnn(C)n3)N[C@H]3CCCCN(CC(=O)N4CCCC4)C3=O)ccc2o1,,28,
